Assay results from different studies.
Each line is one published result; the experiments were not run side by side.
Read-out: metabolic stability
Host: human

SMILES | system | setting | scaled CLint
NC1=N[C@@]2(c3ccc(F)cc3F)CO[C@@H](c3ncco3)C[C@H]2CS1 | liver microsomes |  | < 8.7 mL/min/kg
CC(=O)N(C)C1CCN(c2cc(F)cc(NC(=O)c3cc4c(F)ccc(C)c4[nH]3)c2)C1 (centres unmarked) | hepatocytes | 0.5 µM, 2 h | 64 mL/min/kg
O=C(Nc1ccc(N2C(=O)c3cccc(Cl)c3C2=O)c(Cl)c1)c1ncccc1Cl | liver microsomes | 1 µM, pH 7.4 | 17.2 mL/min/kg
Cc1cc([C@H]2C[C@H]3[C@@H](C)SC(N)=N[C@@]3(c3ccc(F)cc3F)CO2)on1 | liver microsomes |  | < 8 mL/min/kg
O=C1NCCc2nc(OCc3cccc(F)c3)ccc21 | liver microsomes |  | 25 mL/min/kg
Cc1ccc(F)c2cc(C(=O)N[C@@H]3CCC[C@H](N4CCN(S(C)(=O)=O)CC4)C3)[nH]c12 | hepatocytes | 0.5 µM, 2 h | 41 mL/min/kg
Cc1coc([C@H]2C[C@H]3CSC(N)=N[C@@]3(c3ccc(F)cc3F)CO2)n1 | liver microsomes |  | 69.6 mL/min/kg
Nc1nc(-c2ccc(NC(=O)Nc3cc(Br)cc(Br)c3)cc2)c[nH]1 | liver microsomes | 5 µM, pH 7.4 | < 10.4 mL/min/kg
Cc1cc([C@H]2C[C@H]3CSC(N)=N[C@@]3(c3ccc(F)cc3F)CO2)on1 | liver microsomes |  | 55.2 mL/min/kg
CC(C)(C)n1cc2c(n1)C(O)C(C)(C)C1(CCN(C(=O)c3ccc4[nH]ncc4c3)CC1)O2 (centres unmarked) | liver microsomes |  | 17 mL/min/kg
COc1ccc2nc3cc(Cl)ccc3c(Nc3cc(CN4CCCC4)c(O)c(CN4CCCC4)c3)c2n1 | hepatocytes | 1 µM | 3.8 mL/min/kg
O=C1c2ccc(COc3ccccc3)nc2CCN1c1ccc(F)cc1 | liver microsomes |  | 18 mL/min/kg
CC(=O)Nc1cc(Nc2cc(NC3CC3)n3ncc(C#N)c3n2)ccc1N(C)C[C@@H]1CCCN1 | hepatocytes | 1 µM, serum-free | 0.8 mL/min/kg
CCCN(C)Cc1cc(-c2[nH]c3cccc(F)c3c(=O)c2C)ccc1Cc1ccc(OC(F)(F)F)cc1 | liver microsomes |  | 1040 mL/min/kg
Cc1ccc(F)c2cc(C(=O)N[C@@H]3CCC[C@H](N4CCN(C)C(=O)C4)C3)[nH]c12 | hepatocytes | 0.5 µM, 2 h | 23.7 mL/min/kg
Nc1nc(-c2ccc(NC(=O)Nc3ccc(-c4c[nH]c(N)n4)c(F)c3)cc2F)c[nH]1 | liver microsomes | 5 µM, pH 7.4 | < 20.8 mL/min/kg
Cc1cc(NC(=O)Cc2ccc(F)c(C#N)c2)n(CC2CCCCC2)n1 | liver microsomes |  | 648 mL/min/kg
CC(C)N1Cc2cc(C(F)(F)F)ncc2C2=CN=C(NCc3c(F)ccc4c3CCO4)N3C=NC(C1=O)C23 (centres unmarked) | liver microsomes | 100 µM, 30 min | 5.65 mL/min/kg
Nc1nc(-c2ccc(NC(=O)c3ccc(Cl)c(Cl)c3)cc2F)c[nH]1 | liver microsomes | 5 µM, 1 h, pH 7.4 | 10.9 mL/min/kg
C[C@H]1SC(N)=N[C@@]2(c3ccc(F)cc3F)CO[C@@H](c3cnn(C)c3)C[C@@H]12 | liver microsomes |  | < 8 mL/min/kg
